Experimental data: ChEMBL document CHEMBL1764971, “7-azabicyclo[2.2.1]heptane as a structural motif to block mutagenicity of nitrosamines” (Bioorg Med Chem, 2011)

Tests used:
Salmonella typhimurium [1] = test: Mutagenic activity in Salmonella Typhimurium TA100 assessed as number of revertants after 44 hrs by Ames test in presence of rat liver S9 fraction; assay type: toxicity, organism-based; conditions: salmonella enterica subsp. enterica serovar typhimurium, s9, 44 h
How it was run: (§1)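 Pre-incubation Ames method. Compound at 0.03, 0.06, 0.13, 0.25 or 0.5 mg in DMSO, mixed with 0.5 mL rat liver S9 mix (P450s plus NADPH-regenerating system) and 0.1 mL tester-strain culture. Shaken 30 min at 37 °C, then top agar added and poured onto minimal-glucose agar. Revertant colonies counted after 44 h at 37 °C. Duplicate plates, experiments repeated at least twice; mean of duplicates.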

Salmonella typhimurium [2] = test: Mutagenic activity in Salmonella Typhimurium TA98 assessed as number of revertants after 44 hrs by Ames test in presence of rat liver S9 fraction; assay type: toxicity, organism-based; conditions: salmonella enterica subsp. enterica serovar typhimurium, s9, 44 h; how it was run: as §1
Salmonella typhimurium [3] = test: Mutagenic activity in Salmonella Typhimurium TA98 assessed as number of revertants after 44 hrs by Ames test; assay type: toxicity, organism-based; conditions: salmonella enterica subsp. enterica serovar typhimurium
How it was run: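 Pre-incubation Ames method without metabolic activation. Compound at 0.03, 0.06, 0.13, 0.25 or 0.5 mg in DMSO, mixed with 0.5 mL 0.1 M sodium phosphate buffer (pH 7.4) and 0.1 mL tester-strain culture. Shaken 30 min at 37 °C, then plated in top agar on minimal-glucose agar. Colonies counted after 44 h at 37 °C. Duplicate plates, at least two experiments; mean of duplicates.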

Salmonella typhimurium [4] = test: Cytotoxicity against Salmonella Typhimurium TA98; assay type: organism-based; conditions: salmonella enterica subsp. enterica serovar typhimurium
Salmonella typhimurium [5] = test: Cytotoxicity against Salmonella Typhimurium TA98 in presence of rat liver S9 fraction; assay type: organism-based; conditions: salmonella enterica subsp. enterica serovar typhimurium

Compound | Activity (Salmonella typhimurium [1]) | Activity (Salmonella typhimurium [2]) | Activity (Salmonella typhimurium [3]) | Activity (Salmonella typhimurium [4]) | Activity (Salmonella typhimurium [5])
CN1C(=O)[C@@H]2C3c4ccccc4C([C@@H]2C1=O)N3N=O | Non-toxic | Non-toxic | Non-toxic | – | –
O=NN1C2CCC1CC2 | Non-toxic | Non-toxic | Non-toxic | – | –
COC(=O)C1C(C(=O)OC)C2CCC1N2N=O (stereo unspecified) | Non-toxic | Non-toxic | Non-toxic | – | –
O=NN1C2CCC1c1cc([N+](=O)[O-])ccc12 (stereo unspecified) | Non-toxic | Non-toxic | Non-toxic | – | –
O=NN1CCCC1 | Toxic | Toxic | Non-toxic | – | –
COC(=O)C1CC2(COCc3ccccc3)CCC1N2N=O (stereo unspecified) | Non-toxic | Non-toxic | Non-toxic | – | –
COc1cc2c(cc1OC)C1CCC2N1N=O | Toxic | Toxic | Toxic | – | –
O=NN1Cc2ccccc2C1 | Toxic | Toxic | Non-toxic | – | –
O=NN1C2CC(O)C1c1ccc([N+](=O)[O-])cc12 (stereo unspecified) | Toxic | Toxic | Toxic | – | –
O=NN1C2C=CC1c1cc([N+](=O)[O-])ccc12 (stereo unspecified) | Toxic | Toxic | Toxic | – | –
O=NN1C2CC(O)C1c1ccccc12 (stereo unspecified) | Non-toxic | Non-toxic | Non-toxic | – | –
COC(=O)C1CC2c3ccccc3C1N2N=O (stereo unspecified) | Non-toxic | Non-toxic | Non-toxic | – | –
COCC12CCC(C(C(=O)OC)C1)N2N=O (stereo unspecified) | Non-toxic | Non-toxic | Non-toxic | – | –
COC(=O)C1C(C(=O)OC)C2c3ccccc3C1N2N=O (stereo unspecified) | Non-toxic | Non-toxic | Non-toxic | – | –
CCOC(=O)CCN1C(=O)C2C(C1=O)C1c3ccccc3C2N1N=O (stereo unspecified) | Non-toxic | Non-toxic | Non-toxic | – | –
O=NN1C2c3ccccc3C1C1C(=O)N(c3ccccc3)C(=O)C12 (stereo unspecified) | Non-toxic | Non-toxic | Non-toxic | Toxic | Non-toxic
O=NN1C2c3ccccc3C1C(C(F)(F)F)C2C(F)(F)F (stereo unspecified) | Non-toxic | Non-toxic | Non-toxic | – | –
O=NN1C2CCC1c1ccccc12 | Non-toxic | Non-toxic | Non-toxic | – | –
